Source: PubChem BioAssay
In the library only some 2.3% were active in any assay of this set; here they are far more common.
AP ELISA ortho – alternative complement pathway inhibitors, primary screen, biochemical, ELISA, human serum, orthogonally pooled compounds. LPS-coated ELISA, C3 deposition; tested in compound mixtures. inhibition, % at 5 µM. 0.08% of 62,000 active;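 active = inhibition above 30% in each of the two pooled mixtures holding the compound, so the lower value exceeds 30%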
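Assay system: Human serum alternative complement pathway, C3 deposition on LPS-coated wells | Incubation: 1 h serum-compound exposure at 37 °C | Doses: 5 µM per compound in ten-compound mixtures | Read-out: Percent inhibition | Technique: ELISA with HRP anti-human C3 antibody, TMB substrate, absorbance 450 nm | Replication: Two pool placements per compound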
HePTP inh – inhibitors of human HePTP phosphatase, primary screen, biochemical, absorbance, leukemia target | Tyrosine-protein phosphatase non-receptor type 7 (Homo sapiens), P35236 | recombinant HePTP phosphatase activity, OD absorbance | inhibition, % at 20 µM | 0.64% of 110,000 active; in the data active = inhibition above about 50%
PLAP act – PLAP enzyme activators, biochemical, luminescence, HTS; purified PLAP enzyme, luminescent substrate read-out; stronger effect = higher value; activation fold at 20 µM; 1.2% of 96,000 active; in the data active = activation fold above about 2
Target sequence (P05187 whole entry, looked up): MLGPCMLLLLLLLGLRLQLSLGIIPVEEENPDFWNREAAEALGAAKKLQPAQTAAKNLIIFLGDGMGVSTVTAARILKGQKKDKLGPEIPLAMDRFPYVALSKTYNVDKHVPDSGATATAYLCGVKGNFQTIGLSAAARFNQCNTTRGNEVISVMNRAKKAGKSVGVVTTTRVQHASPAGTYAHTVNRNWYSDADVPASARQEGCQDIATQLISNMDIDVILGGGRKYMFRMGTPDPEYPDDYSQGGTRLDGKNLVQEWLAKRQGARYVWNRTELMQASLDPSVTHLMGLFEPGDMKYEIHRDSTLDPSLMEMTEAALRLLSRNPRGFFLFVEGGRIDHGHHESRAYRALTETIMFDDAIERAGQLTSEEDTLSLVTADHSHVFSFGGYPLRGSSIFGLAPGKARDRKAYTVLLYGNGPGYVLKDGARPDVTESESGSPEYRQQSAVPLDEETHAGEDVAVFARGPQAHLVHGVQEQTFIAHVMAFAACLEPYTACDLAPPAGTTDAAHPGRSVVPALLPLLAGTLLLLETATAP
Ecoli tolC – growth inhibitors of E. coli tolC mutant, primary screen, strain BW25113 ΔtolC::kan, 384-well. OD615. growth inhibition, % at 10 µM (by protocol). 2.2% of 65,000 active;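 active = growth inhibition at or above a cutoff equal to the mean over every tested compound plus 3 SD, cut at about 60% in these data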;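 note: growth measured after 20 h incubation at 37 °C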
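Test system: E. coli BW25113 ΔtolC::kan bacteria; incubation: 37 °C, 20 h exposure; medium: LB broth supplemented with 50 µg/mL kanamycin; read-out basis: percent growth inhibition; signal: A615 absorbance measurement; compound: 10 µM final, single dose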
E coli WT exp – growth inhibitors of wild-type E. coli, primary screen, strain BW25113, expanded library, OD600 | OD600 absorbance | growth inhibition, % at 100 µM | 0.15% of 98,000 active;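 active = growth inhibition above about 50% at one test dose, limit read from the data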;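 note: growth measured after 20 h incubation at 37 °C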
A number is an active result; - = inactive; . = no result shown; ! = not active in a repeat.

SMILES	AP ELISA ortho	HePTP inh	PLAP act	Ecoli tolC	E coli WT exp
COc1ccc(CN2CCN(C3CCN(Cc4ccccc4)CC3)CC2)cc1Br	.	-	.	.	.
N/C(=N\OC(=O)c1ccc(I)cc1)c1ccccc1	.	-	.	.	.
CCCCOn1c(C)c(C(=O)OCC)c2c3no[n+]([O-])c3ccc21	-	-	-	-	-
Cn1cc(Br)c(C(=O)NNC(=O)c2cccc(Br)c2)n1	.	.	2.3	.	-
COc1ccc(C2(CNC(=O)CCc3ccccc3)CCCC2)cc1OC	.	-	.	.	.
Cn1c(SC(c2ccccc2)c2ccccc2)nc2ccccc21	.	-	.	.	.
CCCCN(CC)S(=O)(=O)c1ccc(C(=O)Nc2nnc(-c3ccccc3Cl)o2)cc1	-	-	-	100.0	-
O=C(C1CN(S(=O)(=O)c2ccccc2)CCN1S(=O)(=O)c1ccccc1)N1CCCCCC1 (centres undefined)	-	50!	-	-	-
CC(C)(C)n1nnnc1C(c1cccnc1)N(Cc1ccccc1)Cc1cccs1 (centres undefined)	.	.	-	.	-
O=C(NN1C(=O)c2ccc(Oc3cccc([N+](=O)[O-])c3)cc2C1=O)c1ccco1	.	-	.	.	.
O=S(=O)(c1ccccc1)N1CCN(Cc2ccccc2C(F)(F)F)CC1	-	-	-	63.7	-
O=C(N/C=N/OCc1ccc(Cl)cc1Cl)NOCc1ncc(C(F)(F)F)cc1Cl	.	.	2	.	-
CC1Cc2cc(-c3csc(NC(=O)Cc4cccs4)n3)ccc2N1S(C)(=O)=O (centres undefined)	-	-	-	63	-
Cc1onc(-c2ccccc2)c1C(=O)N1CCCc2ccccc21	31.9	-	-	-	-
CN(c1ccccc1)S(=O)(=O)c1ccc(NC(=S)NC(=O)c2ccccc2)cc1	.	.	-	.	-
O=C1NC(=S)S/C1=C\c1ccccc1[N+](=O)[O-]	.	93.3	.	.	.
C#CCOC(=O)C(C=C=C)(C(F)(F)F)C(F)(F)F	.	-	.	.	.
CC(C)(C)OC(=O)N[C@@H](Cc1ccccc1)c1nnc(S(=O)(=O)Cc2ccccc2)o1	31	-	-	-	-
CCN(CC(=O)NCCc1ccc(S(N)(=O)=O)cc1)Cc1nc2ccccc2c(=O)[nH]1	-	-	.	-	-
Cc1ccccc1-c1cc(-c2ccccc2O)n[nH]1	-	-	-	100.0	-
Cc1[nH]n2c(=O)cc(C(C)(C)C)nc2c1-c1ccccc1	-	-	-	99.7	-
COCCN(CCOC)S(=O)(=O)c1ccc(C(=O)Nc2nnc(C3CC3)o2)cc1	-	-	-	-	-
O=C(CC1CCCCC1)Nc1ccccc1	.	-	.	.	.
CCOC(=O)C(=CNc1ccc(C(C)C)cc1)C(=O)OCC	.	-	.	.	.
COc1ccc(N2CCN(Cc3nc4ccsc4c(=O)[nH]3)CC2)cc1	.	.	-	.	-
SMILES	AP ELISA ortho	HePTP inh	PLAP act	Ecoli tolC	E coli WT exp
O=C(NNC(=S)NC(=O)c1ccccc1[N+](=O)[O-])c1ccccc1[N+](=O)[O-]	.	.	2.5	.	-
COc1ccccc1OCCCCN1CCN(c2ccccc2OC)CC1	.	.	2.2	.	-
CC1CCc2nc(NC(=O)c3cc(C(C)(C)C)nn3C)sc2C1 (centres undefined)	-	-	.	67.0	.
Nn1c(SCC(=O)Nc2ccc3c(c2)OCO3)nnc1-c1ccccc1	.	.	-	.	-
Cc1ccc(S(=O)(=O)N2CCN(Cc3ccccc3C(F)(F)F)CC2)cc1	-	-	-	-	-
CCc1nc(N2CCCC(C)C2)c2oc3ccccc3c2n1 (centres undefined)	-	-	-	100	-
CCOC(=O)C1NN=C(C(=O)c2ccccc2)C1c1ccc(OC)cc1 (centres undefined)	.	104	.	.	.
CN1C(=O)/C(=C/C=C/c2ccco2)SC1=S	.	52.0	.	.	.
O=C1CC(Sc2ccccc2)C(=O)N1c1ccc(Cc2ccc(N3C(=O)CC(Sc4ccccc4)C3=O)cc2)cc1 (centres undefined)	.	-	.	.	.
COc1cccc2sc(Nc3nc(-c4ccccn4)cs3)nc12	-	-	-	98	-
CCN(c1ccccc1)S(=O)(=O)c1ccc(OC)cc1	.	-	.	.	.
Cc1ccccc1-c1nc(CN2CCC(C(=O)NCCC3=CCCCC3)CC2)c(C)o1	-	-	2.3	65.1	-
CCOCCCNC(=O)c1c(C)c(C(=O)OCC)n(C)c1C	-	-	-	-	-
Cc1ccc(NC(=O)c2ccc(NS(=O)(=O)c3c(C)noc3C)cc2)cc1C	-	-	-	76	-
COc1ccc(OC)c(-n2c(=S)[nH]c3cc(C(=O)N4CCC(C(N)=O)CC4)ccc3c2=O)c1	.	.	-	.	-
Cc1cc2nc(C)n(CCCNC(=O)Nc3ccc(F)cc3)c2cc1C	.	.	2.3	.	-
COc1cc(C=Nc2cccc(Br)c2)ccc1O	.	-	.	.	.
Cc1ccccc1C(=O)Nc1ccccc1C(=O)N1CCCCC1	.	-	.	.	.
CCOC(=O)C1=C(C)N(C)C(=O)NC1c1ccc(O)cc1 (centres undefined)	.	-	.	.	.
CC1=C(C(=O)OCC(C)C)C(c2ccc(Br)cc2)NC(=O)N1 (centres undefined)	.	59.6	.	.	.
Cc1nnc(NC(=O)c2cc(-c3ccc(Cl)cc3)nc3ccccc23)s1	.	-	.	.	.
COc1ccc(/C=C2\SC(=S)N(CCCC(=O)NC34CC5CC(CC(C5)C3)C4)C2=O)cc1	.	-	.	.	.
O=C(CCC1CCCCC1)Nc1ccncc1	.	-	.	.	.
O=C(c1ccc(Cn2cc(Br)cn2)o1)N1N=C(C(F)F)CC1(O)C(F)F (centres undefined)	.	.	2	.	-
CC1CCN(S(=O)(=O)c2ccc3c(c2)CCN3C(=O)CCC(=O)O)CC1	-	-	-	-	-
SMILES	AP ELISA ortho	HePTP inh	PLAP act	Ecoli tolC	E coli WT exp
Oc1ccc(/C=N/Nc2nc(N3CCOCC3)nc(N3CCOCC3)n2)c(O)c1	.	-	.	.	.
C=CCNc1nc2ccccc2nc1NS(=O)(=O)c1cccs1	-	-	-	-	-
CCOC(=O)c1c(NC(=O)c2ccc(Cl)cc2)sc(C(=O)Nc2ccccc2C(F)(F)F)c1C	.	-	.	.	.
COCc1nnc(NC(=O)c2ccc(S(=O)(=O)N(C)c3ccccc3)cc2)o1	-	-	-	86.9	-
O=C(O)CCCC(=O)OCc1ccco1	.	102.1	.	.	.
N#Cc1c2c(c(NCCCCO)n3c1nc1ccccc13)CCC2	.	-	.	.	.
CCOC(=O)c1cnc(-n2nc(C)cc2C)nc1Nc1ccc(N(C)C)cc1	-	-	.	78.3	-
Cc1cccc(N2CC(c3nc4ccccc4n3C)CC2=O)c1C (centres undefined)	-	-	.	100	.
COc1cccc(N2CCN(CC(=O)Nc3nc4c(s3)CC(C)CC4)CC2)c1 (centres undefined)	-	-	-	95	-
Cc1cccn2cc(CNS(=O)(=O)c3cccc(F)c3)nc12	.	.	2.3	.	-
Cc1ccc(Cn2c(SCC(C)C)nc3c2c(=O)n(C)c(=O)n3C)cc1	-	-	-	92	-
CCn1c(C2CC(=O)N(c3cc(C)cc(C)c3)C2)nc2ccccc21 (centres undefined)	-	-	-	-	-
Cc1ccc2nc(SCC(=O)c3cc(C)n(C)c3C)[nH]c2c1	.	.	-	.	-
